# Bioassay records deposited in PubChem BioAssay by several laboratories.
# Sampled rows, rich in hits. Any-hit rate of the full collection: about 1.8%.
# A3A deaminase – human APOBEC3A DNA deaminase inhibition. inhibition, % at 20 µM. 330,000 compounds, 0.41% hits. AID 493011. recombinant A3A, FAM/TAMRA ssDNA deamination fluorescence;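 active = at least 40% inhibition at 20 µM here, with at most 30% in a related deaminase screen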;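 note: plate controls were A3A with DMSO for no effect and wells lacking A3A enzyme for full effect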
# Target sequence (P31941 whole entry, looked up): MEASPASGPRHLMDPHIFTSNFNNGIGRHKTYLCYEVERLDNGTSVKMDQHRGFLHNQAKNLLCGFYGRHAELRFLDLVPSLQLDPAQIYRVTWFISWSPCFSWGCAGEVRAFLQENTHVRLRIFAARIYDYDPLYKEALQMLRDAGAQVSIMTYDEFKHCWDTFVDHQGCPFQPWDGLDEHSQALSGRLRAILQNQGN
# APOBEC3G inh – APOBEC3G (human) deaminase inhibition | Q9HC16 | recombinant A3G, ssDNA deamination FAM/TAMRA fluorescence | inhibition, % at 20 µM | 330,000 compounds, 0.28% hits;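 active = inhibition of at least 40% at 20 µM, with no more than 30% in the related APOBEC3A deaminase screen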;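 note: plate controls were DMSO wells with A3G for no effect and wells lacking A3G enzyme for full effect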
# PHOSPHO1 block – inhibitors of human PHOSPHO1 phosphatase | recombinant PHOSPHO1, absorbance phosphatase assay | 290,000 compounds, 1.1% hits | inhibition, % at 13.3 µM; in the data active = inhibition above about 60%
# Target sequence (Q8TCT1 whole entry, looked up): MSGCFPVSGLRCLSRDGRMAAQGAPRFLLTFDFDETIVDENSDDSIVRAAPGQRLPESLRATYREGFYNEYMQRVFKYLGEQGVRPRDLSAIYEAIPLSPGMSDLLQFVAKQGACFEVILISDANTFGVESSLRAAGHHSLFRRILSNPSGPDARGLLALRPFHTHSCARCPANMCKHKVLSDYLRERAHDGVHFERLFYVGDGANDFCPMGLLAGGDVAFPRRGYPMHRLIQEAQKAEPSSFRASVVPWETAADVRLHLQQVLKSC
# pCIP destab – p/CIP protein destabilization. Q05BA5. decrease of EGFP signal, % at 10 µM. 290,000 compounds, 0.01% hits. F442A p/CIP-EGFP cells, EGFP fluorescence, 16 h;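 active = EGFP signal decrease of at least 30% at 10 µM or well 3 SD below plate mean, unless failing retest; inactive = the rest, including hits failing retest or dose response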
# TbMetRS inhib – Trypanosoma brucei MetRS inhibition | inhibition, % at 11.9 µM | 360,000 compounds, 0.4% hits | purified T. brucei MetRS, ATP depletion, Kinase-Glo luminescence | AID 624268;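 active = inhibition above a per-plate cutoff of the control wells' mean inhibition plus 3 SD, cut at about 5.5% in these data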;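 note: 0% = DMSO wells median and 100% = median of wells with control inhibitor compound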
#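 Material: T. brucei methionyl-tRNA synthetase, purified; reagent: substrates ATP, L-methionine and bulk Escherichia coli tRNA; dosing: 11.9 µM single point; timing: 15 min plus 2 h at 25 °C; detection: luminescence of leftover ATP; evaluation: % inhibition; control set: DMSO-only wells as low control; replicates: singlicate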
# * marks the source's active call; other numbers are inactive results; nt = no result given.
SMILES,A3A deaminase,APOBEC3G inh,PHOSPHO1 block,pCIP destab,TbMetRS inhib
CCOc1ccc2nc(SCC(=O)N(C)C3CCS(=O)(=O)C3)[nH]c2c1 (stereo not given),-2,-5,100*,-8,0
Cn1c(SCC(=O)c2ccccc2)nnc1-c1cnccn1,1,-5,83*,0,0
Cc1ccc(-c2n[nH]c(=S)n2/N=C/C=C\c2ccccc2[N+](=O)[O-])cc1,-4,9,92*,-3,1
Cc1ccc(C)c(NC(=O)NNC(=O)CCc2ccccc2)c1,2,-3,36,-8,-1
CC(=O)NN1C(=O)/C(=C/c2ccc(Br)o2)SC1=S,80,39,87*,-28,0
C[C@H](O)[C@@H]1C(=O)N2CCc3c([nH]c4ccccc34)[C@@H]2C[C@@H]1N(C)C(=O)Nc1ccccc1,nt,nt,nt,nt,2
CCN(CC)C(=O)CSc1nnc(-c2cc3ccccc3cc2O)n1CC,-2,-2,62*,7,0
CC(=O)Nc1ccc(C(=O)NC(C)c2ccc(-n3ccnc3)cc2)cc1 (stereo not given),2,16,68*,-3,0
Oc1ccc(/C=C/c2cnccn2)cc1,0,-2,12,4,1
COc1ccc(CN2C(=O)C(CC(=O)NCCCCc3ccccc3)CC(C(=O)N3CCCCCC3)=C2C)cc1 (stereo not given),nt,nt,nt,nt,0
Cc1ccc(S(=O)(=O)N2CCN(C(=O)CSc3nnc(C)c(=O)[nH]3)CC2)cc1,2,-4,90*,-10,0
COc1ccccc1C(=O)Nc1nnc(SCC(=O)Nc2ccc3c(c2)oc2ccccc23)s1,-6,-10,3,-1,0
O=C1COc2ccc(C(=O)COC(=O)CNC(=O)C3CCCCC3)cc2N1,0,-3,12,12,-1
COc1ccccc1NC(=S)NNC(=O)c1cc(C)nn1C,-1,-1,67*,-9,0
CCOC(=O)C1=C(O)/C(=C\c2cccs2)N=C1C,-2,-3,-2,5,0
CCc1cc(C(=O)N2CCCC(CNC(=O)c3ccc(-c4ccccc4)cc3)C2)no1 (stereo not given),-1,-6,31,-8,1
CC(/C=N/n1c(-c2ccc(Cl)cc2)n[nH]c1=S)=C\c1ccco1,13,9,-25,-12,0
Cc1ccc(NS(=O)(=O)c2ccc3c(c2)NC(=O)CCS3)c(Br)c1,-6,-6,65*,0,1
CC(CCC(C)C(C)(C)C)[C@@H]1CC[C@H]2C3C[C@H](OS(O)(=S)=S)[C@H]4C[C@H](OS(O)(=S)=S)[C@@H](OS(O)(=S)=S)C[C@]4(C)[C@H]3CC[C@]12C (stereo not given in full) (tested in a mixture with another compound),5,-1,nt,nt,16*
S=c1[nH]nc(-c2ccco2)n1/N=C/C=C/c1ccco1,63,73,69*,-3,0
CC(=O)c1cc2cc(O)ccc2o1,27,6,89*,-9,0
N#Cc1sc(NCc2ccccc2)nc1Cl,-3,-6,62*,-6,0
Fc1ccc(CNc2ccccn2)cc1,-8,-7,34,0,1
CCOC(=O)C1(CCOc2ccccc2)CCN(Cc2ccc3nonc3c2)CC1,-2,-6,68*,-9,0
CCOC(=O)N1CCN(CC(=O)Nc2ccc(F)c(F)c2)CC1,4,1,2,15,1
SMILES,A3A deaminase,APOBEC3G inh,PHOSPHO1 block,pCIP destab,TbMetRS inhib
CN(C(=O)c1cccc(N2C(=O)C3C4C=CC(C4)C3C2=O)c1)C1CCCCC1 (stereo not given),-4,-6,19,6,1
O=C(CSc1nnc(-c2cc3ccccc3cc2O)n1Cc1ccco1)c1ccc(F)cc1,2,-6,81*,-21,0
Cc1cccc(NC(=O)NCCCCc2ccccc2)c1,0,-6,24,3,0
O=C(OCC(=O)N1CCN(C(=O)c2ccco2)CC1)c1cc(-c2ccccc2)nc2ccccc12,1,-5,61*,-1,-1
Cc1ccc(C(=O)Nc2nc(-c3ccccn3)cs2)cc1S(=O)(=O)N1CCOCC1,-2,0,nt,nt,0
CCCCCCC(=O)Nc1nc(C)c(-c2csc(Nc3ccccc3OC)n2)s1,-3,-9,79*,-1,0
CC1(C(=O)NCCC(F)(F)F)Cc2c(-c3cccc(C(N)=O)c3)ccnc2O1 (stereo not given),nt,nt,nt,nt,0
Fc1ccc(CSc2nc3ncc(Br)cc3[nH]2)cc1,3,0,18,-6,3
COC(=O)C1=C(C(=O)OC)SC(=C2C(=S)C(C)(C)N(C(=O)C3CC3)c3ccccc32)S1,5,5,79*,1,0
CSCCC(NC(N)=O)C(=O)Nc1ccc(C)cc1 (stereo not given),-1,-2,63*,-7,0
COc1cc(NC(=O)c2ccco2)c(OC)cc1NC(=O)CSc1ncc(-c2ccc(F)cc2)[nH]1,-3,-7,74*,8,0
COc1ccccc1-n1cc(C(=O)NCC(=O)N2CCN(c3ccccc3)CC2)c2ccccc2c1=O,0,-1,63*,-10,-1
CC[n+]1c(/C=C2\C=C(C)CC(C)C2)sc2ccccc21 (stereo not given),10,28,102*,-1,0
O=C(Cc1c(F)c(F)c(F)c(F)c1F)Nc1nc(-c2ccccc2)cs1,2,-2,32,-11,0
CN1C(=O)Cc2cc(S(=O)(=O)NCc3c(F)cccc3Cl)ccc21,1,-6,31,-6,-1
CC1=Nn2c(nnc2-c2ccccc2Cl)SC1,-5,-7,74*,-4,0
O=C(Nc1nnc(C2=COCCO2)o1)c1cccc(Br)c1,0,2,61*,-15,0
Cc1cccc(C)c1NC(=S)N(Cc1cccs1)C1CCCC1,-3,-7,-14,3,-1
COc1cc(C=C2CCCC(=Cc3ccc(OCC4CO4)c(OC)c3)C2=O)ccc1OCC1CO1 (stereo not given),nt,nt,nt,nt,0
Cc1cccc(-n2c(CNC(=O)c3ccc(S(=O)(=O)N4CCCC4)cc3)n[nH]c2=S)c1,-4,27,80*,-2,0
COC(=O)c1ccc(NC(=O)Cn2nnc(-c3cccs3)n2)cc1,-1,-4,13,-2,0
O=C(COC(=O)c1cc(-c2cccs2)nn1-c1ccccc1)Nc1ccc(Cl)c([N+](=O)[O-])c1,2,-9,6,-10,0
CCc1cccc(NC(=O)Cc2ccc(OC)c(OC)c2)c1,-4,-11,-2,-5,-1
C=CCn1c(SCC)nc2sc3c(c2c1=O)CCc1ccccc1-3,1,-6,49,4,0
CCC(=O)NC(c1ccc(OC)cc1)c1c(O)ccc2ccccc12 (stereo not given),-5,-4,44,34*,0
Cc1ccccc1N(C)S(=O)(=O)c1nnc(NC(=O)c2ccccc2F)s1,-2,-4,64*,-16,0
COc1ccc(C2=CSC3=NCCN23)cc1Br,2,-4,nt,nt,-1
CCOC(=O)CSc1nnc(SCCN2C(=O)c3ccccc3C2=O)s1,-5,-13,73*,-14,-2
